Results on 1 compound are retold here after ChEMBL document CHEMBL3817796, “Discovery of Novel 15-Lipoxygenase Activators To Shift the Human Arachidonic Acid Metabolic Network toward Inflammation Resolution” (J Med Chem, 2016).

Activity calls are given as the source filed them. The calls are words filed in the database; no cut-off is given here.

Experiment [1] concerns the target T1, Polyunsaturated fatty acid lipoxygenase ALOX15 (Homo sapiens) (UniProt P16050).
T1 sequence (whole entry): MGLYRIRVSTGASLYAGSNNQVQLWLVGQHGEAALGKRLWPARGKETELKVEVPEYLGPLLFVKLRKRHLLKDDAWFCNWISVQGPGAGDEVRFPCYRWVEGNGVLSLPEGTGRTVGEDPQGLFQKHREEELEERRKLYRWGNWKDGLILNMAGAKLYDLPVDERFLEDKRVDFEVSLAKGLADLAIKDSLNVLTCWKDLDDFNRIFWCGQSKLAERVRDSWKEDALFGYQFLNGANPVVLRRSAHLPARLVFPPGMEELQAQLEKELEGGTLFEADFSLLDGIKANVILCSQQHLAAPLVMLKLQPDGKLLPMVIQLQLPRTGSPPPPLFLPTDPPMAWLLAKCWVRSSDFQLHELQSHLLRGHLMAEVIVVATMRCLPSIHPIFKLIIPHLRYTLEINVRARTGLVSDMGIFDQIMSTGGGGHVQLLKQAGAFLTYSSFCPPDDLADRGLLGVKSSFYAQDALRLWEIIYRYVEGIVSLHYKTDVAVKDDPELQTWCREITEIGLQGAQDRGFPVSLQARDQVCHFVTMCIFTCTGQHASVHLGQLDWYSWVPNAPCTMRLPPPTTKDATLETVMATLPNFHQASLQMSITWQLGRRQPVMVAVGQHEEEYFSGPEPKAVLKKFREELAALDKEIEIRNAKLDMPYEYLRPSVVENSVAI
In words: Activation of 15-LOX in human whole blood assessed as reduction in LTB4 production at 100 uM pre-incubated for 20 mins before stimulation with LPS and A23187 for 120 mins in presence of 2 uM […] inhibitor Zileuton by LC-MS/MS method. Type of experiment: tissue-based. The essentials:
(§1)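 Human blood preincubated 20 min at 37 °C with DMSO vehicle or compound in DMSO. LPS added at 100 μg/mL for 24 h at 37 °C, then A23187 at 20 μg/mL final. Samples frozen in liquid nitrogen at time points, lysed by freeze–thaw, with PGB2 internal standard. Analysed by C18 LC-MRM MS, negative ion. Change = control-normalized concentration minus 1, ×100%; 120 min value from AUC.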

The target of experiment [2] is T2, Prostaglandin E synthase (Homo sapiens) (UniProt O14684).
T2 sequence (whole entry): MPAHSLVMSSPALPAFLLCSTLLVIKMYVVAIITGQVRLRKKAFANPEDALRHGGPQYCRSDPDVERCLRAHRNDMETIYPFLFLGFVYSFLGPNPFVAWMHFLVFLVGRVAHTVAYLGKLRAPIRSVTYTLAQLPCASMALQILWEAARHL
In words: Inhibition of mPGES-1 (unknown origin) assessed as reduction in conversion of PGH2 to PGE2 at 100 uM by EIA method. An outline of the steps:
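mPGES-1 activity taken as conversion of PGH2 to PGE2, with PGE2 measured by EIA. Compound handled as in the 15-LOX assay.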

The target of experiment [3] is T3, Cytosolic phospholipase A2 (Homo sapiens) (UniProt P47712).
T3 sequence (whole entry): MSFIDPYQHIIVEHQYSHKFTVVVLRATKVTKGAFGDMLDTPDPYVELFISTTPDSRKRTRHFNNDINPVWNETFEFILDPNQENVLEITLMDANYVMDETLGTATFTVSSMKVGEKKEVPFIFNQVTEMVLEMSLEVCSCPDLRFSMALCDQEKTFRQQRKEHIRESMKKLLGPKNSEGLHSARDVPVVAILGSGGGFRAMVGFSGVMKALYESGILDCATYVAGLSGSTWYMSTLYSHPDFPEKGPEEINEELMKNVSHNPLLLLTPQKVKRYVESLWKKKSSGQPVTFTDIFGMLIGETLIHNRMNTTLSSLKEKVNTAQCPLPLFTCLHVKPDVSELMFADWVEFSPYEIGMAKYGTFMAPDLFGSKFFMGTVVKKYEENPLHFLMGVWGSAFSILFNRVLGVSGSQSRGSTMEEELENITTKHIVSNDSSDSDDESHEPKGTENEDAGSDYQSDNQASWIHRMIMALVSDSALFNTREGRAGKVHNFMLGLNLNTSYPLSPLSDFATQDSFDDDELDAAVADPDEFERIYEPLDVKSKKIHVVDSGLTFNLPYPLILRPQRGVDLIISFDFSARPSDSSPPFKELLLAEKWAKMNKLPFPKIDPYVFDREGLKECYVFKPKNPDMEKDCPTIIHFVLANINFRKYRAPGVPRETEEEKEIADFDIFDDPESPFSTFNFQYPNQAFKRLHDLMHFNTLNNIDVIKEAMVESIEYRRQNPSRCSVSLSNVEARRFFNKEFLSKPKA
As to the kind of experiment: Inhibition of human cPLA2 assessed as reduction in hydrolysis of 7-hydroxycoumarinyl-gamma-linolenate or 2-oxo-2H-chromen-[…] (6Z,9Z,12Z)-octadeca-6,9,12-trienoate at 100 uM by fluorometry. The essentials:
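Purified human cPLA2 (1 μg/mL final) started the reaction with 7-hydroxycoumarinyl-γ-linolenate substrate. Fluorescence (ex 355/em 460 nm) recorded over 84 min. Compound handled as in the 15-LOX assay.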

The target in experiment [4] is T1, Polyunsaturated fatty acid lipoxygenase ALOX15 (Homo sapiens). As to the kind of experiment: Activation of 15-LOX in human whole blood assessed as LTB4 production at 100 uM pre-incubated for 20 mins before stimulation with LPS and A23187 for 120 mins in presence of 2 uM 5-LOX inhibitor Zileuton by LC-MS/MS method. The format is tissue-based. An outline of the steps: as §1

For experiment [5] the target is unchanged. As to the kind of experiment: Activation of 15-LOX in human PMN assessed as 5-HETE production at 6.2 to 40 uM pre-incubated for 15 mins before A23187, Ca2+ and Mg2+ stimulation for 1 hr by LC-MS method. An outline of the steps:
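PMNs preincubated 15 min at 37 °C with compound or vehicle, then stimulated 1 h at 37 °C with 10 μM A23187 plus 2 mM Ca2+ and 2 mM Mg2+. Reactions stopped with cold methanol. Eicosanoids quantified by LC-MS.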

Experiment [6] has the same target. As to the kind of experiment: Activation of wild-type His6-tagged human 15-LOX expressed in Escherichia coli Rosetta DE3 assessed as 15-HpETE formation at 40 uM pre-incubated for 1 min before arachidonic acid substrate addition by cell free assay.

Take `CN1CCN(CC(=O)N2N=C3/C(=C/c4ccccc4)CCCC3C2c2ccccc2)CC1` (stereo unspecified): the result in experiment [1] and in experiment [5] was Active. For the same compound, the inhibition (commonly the drop in the measured response relative to a control, in per cent) in experiment [2] amounted to 63%; in experiment [3] it was 20%. Besides, the Activity in experiment [4] stood at 54%. In addition, the %max in experiment [6] was determined as 85%.
